Drawing on ChEMBL document CHEMBL3102857, “Synthesis and biological evaluation of 6H-pyrido[2',1':2,3]imidazo[4,5-c]isoquinolin-5(6H)-ones as antimitotic agents and inhibitors of tubulin polymerization” (Bioorg Med Chem, 2014), this text covers IC50, Activity and inhibition for 27 compounds.

Activity calls are given as the source filed them. The rule behind the calls is not given here.

In test [1] the test system is HeLa. Put plainly: Antiproliferative activity against human HeLa cells after 72 hrs by SRB assay. It is filed as functional, cell-based. In outline:
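HeLa cells exposed to compound for 72 h, fixed with cold 10% TCA, stained with SRB in 1% acetic acid. Bound dye dissolved in 10 mM Tris-HCl and read at 515 nm. Inhibition % = [1 − (A515 treated/A515 control)] × 100. IC50 by Logit method, mean ± SD of at least three independent tests.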
Background: Sulforhodamine B stains cellular protein and so reports cell mass.

For test [2], the system named is HeLa. Put plainly: Cell cycle arrest in human HeLa cells assessed as decrease in accumulation at G0/G1 phase at 0.5 uM after 12 hrs by propidium iodide staining-based flow cytometric analysis. Format: functional. A digest of the protocol: (§1)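 Cells given 0.5 µM compound for 12 h, harvested, PBS-washed, fixed in cold 70% ethanol at 4 °C. Stained with propidium iodide ([…] as printed). DNA content analysed by flow cytometry for G0/G1, S and G2/M fractions.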
A general note: Flow cytometry measures light scatter and fluorescence of single cells or particles in a stream.

In test [3] the test system is HeLa. The test is described as follows: Cell cycle arrest in human HeLa cells assessed as decrease in accumulation at S phase at 0.5 uM after 12 hrs by propidium iodide staining-based flow cytometric analysis. It is filed as functional. A digest of the protocol: as §1
For test [4], the system named is HeLa. The test is described as follows: Antimitotic activity against human HeLa cells assessed as disruption of mitotic spindle assembly at 0.5 uM after 12 hrs by DAPI staining-based immunofluorescence microscopic analysis. It is filed as functional, cell-based. In outline: (§2)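 HeLa cells on glass coverslips, 0.5 µM compound for 12 h; fixed in 4% paraformaldehyde, permeabilized with 0.2% Triton X-100, blocked with 3% BSA. Stained with anti-α-tubulin (1:200) and Alexa Fluor 488 goat anti-mouse IgG (1:100), 1 h each, then DAPI. Imaged by fluorescence and confocal microscopy. Abnormal spindles scored as percentage of total mitotic cells.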

In test [5] the test system is HeLa. The test is described as follows: Antimitotic activity against human HeLa cells assessed as multipolar mitotic spindle with disordered chromosome organization at 0.5 uM after 12 hrs by DAPI staining-based immunofluorescence microscopic analysis. Format: functional, cell-based. In outline:
as §2

In test [6] the target is T1, Tubulin (Homo sapiens) (UniProt P68371+Q9H4B7+P0DPH7+P68366+Q13509+Q71U36+P04350+Q3ZCM7+P07437+P68363+Q9BQE3+Q6PEY2+Q13885+Q9BVA1+Q9BUF5). The test is described as follows: Displacement of [3H]-colchicine from tubulin (unknown origin) at 20 uM preincubated for 1 hr followed by radioligand addition measured after 30 mins by competitive binding assay. It is filed as protein-complex assay. A general note: In a radioligand displacement assay an active substance lowers the binding of a labelled ligand.

The target of test [7] is T1, Tubulin (Homo sapiens). The test is described as follows: Inhibition of tubulin polymerization (unknown origin) at 20 uM by spectrophotometric analysis. It is filed as protein-complex assay. A digest of the protocol:
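Purified tubulin combined with 20 µM compound on ice, then moved to 37 °C. Buffer: 80 mM PIPES pH 6.9, 0.5 mM EGTA, 2 mM MgCl2, 1 mM GTP. Polymerization followed by absorbance at 340 nm.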

Test [8] has as its system HeLa. The test is described as follows: Cell cycle arrest in human HeLa cells assessed as accumulation at G2/M phase at 0.5 uM after 12 hrs by propidium iodide staining-based flow cytometric analysis (reference value: 3%). It is filed as functional. A digest of the protocol: as §1

Broadly, the IC50 is the concentration needed to halve the response being measured. A low value points to greater potency in that assay. As a reminder, the inhibition is how much of the control response was suppressed.

For the compound `O=c1c2ccccc2c2nc3ccccn3c2n1Cc1ccco1`, the IC50 in test [1] is > 10000 nM.
On to `COc1ccc(CCn2c(=O)c3ccccc3c3nc4ccccn4c32)cc1`, for which the outcome in test [2], in test [3], in test [4] and in test [5] was Active. Besides, the results for the inhibition in test [6] and in test [7] were 74% and 76%, respectively. Moreover, in test [1], the IC50 came to 70 nM. For the same compound, the Activity in test [8] was 37%.
In the case of `COC(=O)Cn1c(=O)c2ccccc2c2nc3ccccn3c21`, in test [1], the IC50 was > 10000 nM.
`COc1ccc(CCn2c(=O)c3ccccc3c3nc4ccc(NCc5ccncc5)cn4c32)cc1`: the inhibition in test [6] was 53%; in test [7], 63%. Moreover, in test [1], the IC50 was determined as 100 nM.
With `COc1ccc(Cn2c(=O)c3ccccc3c3nc4ccc(Br)c(C)n4c32)cc1`, the 50% inhibitory concentration (IC50) in test [1] is > 10000 nM.
Same read-out and setting: the value for `COc1ccc(Cn2c(=O)c3ccccc3c3nc4ccccn4c32)c(OC)c1` was 2240 nM.
`COc1ccc(CCn2c(=O)c3ccccc3c3nc4ccc(NCc5ccccn5)cn4c32)cc1`: the inhibition in test [6] turned out to be 22%; in test [7], 27%. Further, the IC50 in test [1] was 240 nM.
In the case of `COC(=O)CCn1c(=O)c2ccccc2c2nc3ccccn3c21`, the IC50 in test [1] is > 10000 nM.
As to `COc1ccc(CCn2c(=O)c3ccccc3c3nc4ccc(NCCN5CCOCC5)cn4c32)cc1`, the inhibition in test [6] and in test [7] was 15% in each case. For the same compound, in test [1], half-maximal inhibition (IC50) required 1200 nM.
For the compound `COc1ccc(CCn2c(=O)c3ccccc3c3nc4ccc(NCCO)cn4c32)cc1`, the inhibition came to 34% in test [6] and 26% in test [7]. The IC50 in test [1] was 350 nM.
Consider `O=c1c2ccccc2c2nc3ccccn3c2n1CCc1ccc(O)cc1`, for which the IC50 in test [1] is > 10000 nM.
Still for that read-out and setting: the same measure for `COc1ccc(Cn2c(=O)c3ccccc3c3nc4c(C)cccn4c32)cc1`: > 10000 nM; for `CN(c1ccc(Cn2c(=O)c3ccccc3c3nc4ccccn4c32)cc1)S(C)(=O)=O`: > 10000 nM.
As for `COc1ccc(CCn2c(=O)c3ccccc3c3nc4ccc(NCCCn5ccnc5)cn4c32)cc1`, the figures for the inhibition in test [6] and in test [7] were 21% and 33%, respectively. In test [1], this compound gave a half-inhibitory concentration (IC50) of 770 nM.
The matching figures for `CCN(CC)CCNc1ccc2nc3c4ccccc4c(=O)n(CCc4ccc(OC)cc4)c3n2c1`: 20%, 18% and 2280 nM.
On to `COc1ccc(Cn2c(=O)c3ccccc3c3nc4ccccn4c32)cc1OC`, for which the IC50 in test [1] is > 10000 nM.
Still for that read-out and setting: the value for `COc1ccc(CCCn2c(=O)c3ccccc3c3nc4ccccn4c32)cc1` was > 10000 nM.
For `COc1ccc(CCn2c(=O)c3ccccc3c3nc4ccc(-n5ccnc5)cn4c32)cc1`, the results for the inhibition in test [6] and in test [7] were 36% and 40%, respectively. Besides, the IC50 in test [1] amounted to 120 nM.
Turning to `O=c1c2ccccc2c2nc3ccccn3c2n1Cc1ccc(OC(F)(F)F)cc1`, in test [1], the 50% inhibitory concentration (IC50) was > 10000 nM.
For the compound `COc1ccc(Cn2c(=O)c3ccccc3c3nc4ccccn4c32)cc1`, the result in test [2] and in test [3] was Active. The IC50 in test [1] came to 1800 nM. Further, the Activity in test [8] came to 4%.
With `COc1ccc(Cn2c(=O)c3ccccc3c3nc4cccc(C)n4c32)cc1`, the 50% inhibitory concentration (IC50) in test [1] was > 10000 nM.
In test [1], `COc1ccc(Cn2c(=O)c3ccccc3c3nc4ccc(C)cn4c32)cc1` displayed an IC50 of 6600 nM.
In the case of `CC[C@]1(O)C[C@H]2CN(CCc3c([nH]c4ccccc34)[C@@](C(=O)OC)(c3cc4c(cc3OC)N(C=O)[C@H]3[C@@](O)(C(=O)OC)[C@H](OC(C)=O)[C@]5(CC)C=CCN6CC[C@]43[C@@H]65)C2)C1` [VINCRISTINE], the inhibition in test [7] came to 77%. Besides, the half-maximal inhibitory concentration (IC50) in test [1] was 15 nM.
As for `CC(=O)OCCn1c(=O)c2ccccc2c2nc3ccccn3c21`, in test [1], the IC50 is > 10000 nM.
With `COc1ccc(CCn2c(=O)c3ccccc3c3nc4ccc(NCc5cccnc5)cn4c32)cc1`, the outcome in test [2], in test [3], in test [4] and in test [5] was Active. Besides, the inhibition amounted to 78% in test [6] and 74% in test [7]. In test [1], this compound returned an IC50 of 60 nM. In addition, the Activity in test [8] is on record as 41%.
For the compound `COc1ccc(Cn2c(=O)c3ccccc3c3nc4cc(C)c(Br)cn4c32)cc1`, the IC50 in test [1] is > 10000 nM.
Same read-out and setting: the same measure for `O=c1c2ccccc2c2nc3ccccn3c2n1Cc1ccc2c(c1)OCO2`: > 10000 nM.
